Results on 21 compounds are retold here after ChEMBL document CHEMBL4665711, “Synthesis of (Z)-3-(arylamino)-1-(3-phenylimidazo[1,5-a]pyridin-1-yl)prop-2-en-1-ones as potential cytotoxic agents” (Bioorg Med Chem Lett, 2020).

For orientation: GI50 means the concentration giving 50% growth inhibition. In general, IC50 refers to the point on the concentration scale where inhibition reaches its midpoint.

A short description of test [1]: Cytotoxicity against human breast cancer cells assessed as reduction in cell viability incubated for 24 hrs by MTT assay. In kind it is functional. Particulars: Breast cancer cell line. A general note: Tetrazolium dyes change colour on reduction, which living cells bring about.
For another test, the system named is A549. In words: Cytotoxicity against human A549 cells assessed as reduction in cell viability incubated for 48 hrs by MTT assay. In kind it is functional, cell-based. The settings on record: A549, 48 h. Summed up:
(§1)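 Cancer cell lines were exposed to drug for 48 h, and the 50% inhibitory concentration was determined. Values are averages of three individual experiments. A549, HCT-116, BT-474 and MDA-MB-231 are human lines; B16F10 is a murine melanoma line.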

The next test relates to BT-474. Nature of the test: Cytotoxicity against human BT-474 cells assessed as reduction in cell viability incubated for 48 hrs by MTT assay. The class given is functional, cell-based. The settings on record: BT-474, 48 h. Summed up: as §1
A further test concerns HCT-116. Nature of the test: Cytotoxicity against human HCT-116 cells assessed as reduction in cell viability incubated for 48 hrs by MTT assay. The class given is functional, cell-based. The settings on record: HCT-116, 48 h. Summed up: as §1
The subject of the next test is MDA-MB-231. Nature of the test: Cytotoxicity against human MDA-MB-231 cells assessed as reduction in cell viability incubated for 48 hrs by MTT assay. In kind it is functional, cell-based. The settings on record: MDA-MB-231, 48 h. In short, it runs like this: as §1
A further test has as its system B16-F10. In words: Cytotoxicity against mouse B16-F10 cells assessed as reduction in cell viability incubated for 48 hrs by MTT assay. The class given is functional, cell-based. Particulars: B16-F10, 48 h. Summed up:
as §1

Test [2] is described as follows: Cytotoxicity against human lung cancer cells assessed as reduction in cell viability incubated for 48 hrs by MTT assay. The class given is functional. Particulars: Lung cancer cell line.
A short description of test [3]: Cytotoxicity against human lung cancer cells assessed as reduction in cell viability incubated for 24 hrs by MTT assay. In kind it is functional. Particulars: Lung cancer cell line.

Each structure is given as a SMILES string. Where only a bound is given, the exact number is not on record here.

Consider `Fc1ccccc1-c1nc(-c2nc3ccc(C(F)(F)F)cc3[nH]2)c2ccccn12`, for which the GI50 in test [1] was determined as 1.37 µM.
Consider `COC(=O)Nc1nc2cc(C(=O)c3cccs3)ccc2[nH]1` [NOCODAZOLE], for which the IC50 in the test on A549 worked out at 3.63 µM; in the test with BT-474, 2.72 µM; in the test with HCT-116 it was 2.82 µM; with MDA-MB-231, 1.83 µM; with B16-F10 it was 3.12 µM.
Consider `O=C(/C=C\Nc1ccc(Cl)cc1)c1nc(-c2ccc(C(F)(F)F)cc2)n2ccccc12`, for which the IC50 with A549 was 18.5 µM; in the test with BT-474, 3.82 µM; in the test with HCT-116, 11.5 µM; in the test with MDA-MB-231, 3.84 µM; with B16-F10, > 30 µM.
For `O=C(/C=C\Nc1cnc2ccccc2c1)c1nc(-c2ccccc2)n2ccccc12`, in that order: > 30 µM, 19.7 µM, > 30 µM, 12.3 µM and 3.78 µM.
For `O=C(/C=C\Nc1ccc(F)cc1)c1nc(-c2ccc(C(F)(F)F)cc2)n2ccccc12` the same measures were > 30 µM, > 30 µM, > 30 µM, > 30 µM and > 30 µM.
For `COc1ccc(N/C=C\C(=O)c2nc(-c3ccc(C(F)(F)F)cc3)n3ccccc23)cc1` the same measures were 21.8 µM, > 30 µM, 7.72 µM, > 30 µM and > 30 µM.
For `O=C(/C=C\Nc1ccc2cc[nH]c2c1)c1nc(-c2ccc(C(F)(F)F)cc2)n2ccccc12`, the IC50 in the test on A549, with BT-474, in the test on HCT-116, in the test with MDA-MB-231 and with B16-F10 was > 30 µM throughout.
As for `COc1ccc(N/C=C\C(=O)c2nc(-c3ccc(OC)cc3)n3ccccc23)cc1`, the IC50 is 15.4 µM in the test with BT-474, > 30 µM in the test on HCT-116, > 30 µM in the test with MDA-MB-231 and 2.12 µM in the test on B16-F10.
On to `COc1ccc(N/C=C\C(=O)c2nc(-c3ccc(C(F)(F)F)cc3)n3ccccc23)cc1OC`, for which the IC50 in the test on A549, with BT-474, in the test on HCT-116, with MDA-MB-231 and with B16-F10 was > 30 µM in each case.
Consider `Cc1cc2cc(N/C=C\C(=O)c3nc(-c4ccc(F)cc4)n4ccccc34)ccc2[nH]1`, for which the IC50 with A549, in the test with BT-474, in the test with HCT-116, with MDA-MB-231 and with B16-F10 was > 30 µM in each case.
As for `O=C(/C=C\Nc1ccc2[nH]ccc2c1)c1nc(-c2ccc(C(F)(F)F)cc2)n2ccccc12`, the IC50 in the test with A549 turned out to be 5.19 µM; in the test on BT-474, 5.19 µM; in the test with HCT-116, 27.1 µM; in the test on MDA-MB-231, 1.18 µM; in the test on B16-F10, 18.2 µM.
In the case of `COc1ccc(-c2nc(C(=O)/C=C\Nc3ccc4[nH]ccc4c3)c3ccccn23)cc1`, the half-maximal inhibitory concentration (IC50) is 4.8 µM in the test on A549; 13 µM in the test on BT-474; 17.4 µM with HCT-116; 28.7 µM in the test on MDA-MB-231; 5.12 µM in the test on B16-F10.
For `COc1ccc(N/C=C\C(=O)c2nc(-c3ccccc3)n3ccccc23)cc1`, in that order: > 30 µM, 12.8 µM, 7.01 µM, 28.2 µM and 1.79 µM.
For `COc1ccc(N/C=C\C(=O)c2nc(-c3ccc(F)cc3)n3ccccc23)cc1` the same measures were 19.2 µM, 15.7 µM, > 30 µM, > 30 µM and 2.56 µM.
For `COc1ccc(-c2nc(C(=O)/C=C\Nc3ccc(Cl)cc3)c3ccccn23)cc1`, the IC50 was 37.3 µM in the test with BT-474, > 30 µM with HCT-116, > 30 µM with MDA-MB-231 and 1.24 µM with B16-F10.
As for `COc1ccc(-c2nc(C(=O)/C=C\Nc3ccc(F)cc3)c3ccccn23)cc1`, the IC50 in the test with A549, with BT-474, in the test on HCT-116, in the test on MDA-MB-231 and in the test with B16-F10 was > 30 µM each time.
`O=C(/C=C\Nc1ccc(O)cc1)c1cn(-c2ccccc2)nc1-c1ccc(F)cc1`: the IC50 in test [2] was 1.5 µM.
`O=C(/C=C\Nc1ccc(F)cc1)c1nc(-c2ccc(F)cc2)n2ccccc12`: the IC50 in the test with A549 is 13.2 µM; in the test with BT-474 it was 16.9 µM; with HCT-116, > 30 µM; in the test with MDA-MB-231, 25.1 µM; in the test on B16-F10, > 30 µM.
Consider `O=C(/C=C\Nc1cnc2ccccc2c1)c1nc(-c2ccc(C(F)(F)F)cc2)n2ccccc12`, for which the concentration for half-maximal inhibition (IC50) in the test on A549, in the test on BT-474, in the test on HCT-116, in the test with MDA-MB-231 and in the test with B16-F10 was > 30 µM in each case.
As for `O=C1Nc2ccccc2/C1=C\c1nc(-c2ccccc2F)n2ccccc12`, the GI50 in test [3] was found to be 3.46 µM.
In the case of `COc1ccc(N/C=C\C(=O)c2nc(-c3ccc(F)cc3)n3ccccc23)cc1OC`, the IC50 with A549, in the test with BT-474, in the test with HCT-116, in the test with MDA-MB-231 and in the test on B16-F10 was > 30 µM each time.
